Calls of active or inactive are those of the source. The calls are words filed in the database; no cut-off is given here.
Experiments:
[1] = system: A549; assay: Induction of cell death in human A549 cells assessed as accumulation of Noxa at 10 uM after 48 hrs by immunoblot assay; format: functional, cell-based
Method in brief: (§1)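 A549 cells grown in normal or A375-conditioned medium, treated with 10 µM. Immunoblots probed poly-ubiquitin accumulation, p53 stabilization and Noxa induction.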

[2] = system: T98G; assay: Induction of cell death in human T98G cells at 4.2 to 18.4 uM after 24 hrs by trypan blue assay in presence of zVAD-fmk; format: functional, cell-based
[3] = system: U-87 MG; assay: Induction of necrosis in human U87MG cells at 0.6 to 10 uM after 24 hrs by trypan blue assay; format: functional, cell-based; details: U-87MG ATCC
Method in brief: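 U87MG cells treated 24 h at the indicated concentrations. Death scored as percent trypan blue-positive cells. Caspase activity measured in parallel with a rhodamine 110 bis-(N-Z-DEVD amide) fluorogenic substrate and read in relative fluorescence units.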

[4] = Cytotoxicity against human U87MG cells after 48 hrs by resazurin assay; format: functional, cell-based, U-87MG ATCC; details: U-87 MG
Method in brief: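 U87MG glioblastoma cells treated with compounds; viability read by resazurin 48 h after treatment. IC50 from triplicate experiments, reported as mean and s.d.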

[5] = system: A-375; assay: Induction of cell death in human A375 cells assessed as accumulation of poly-ubiquitinated proteins at 10 uM after 24 hrs by immunoblot assay; format: functional, cell-based
[6] = system: T98G; assay: Induction of necrosis in human T98G cells at 0.6 to 10 uM after 24 hrs by trypan blue assay; format: functional, cell-based
Method in brief: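 T98G cells exposed 24 h to the listed concentrations. Cell death was scored as percent of trypan blue-positive cells.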

[7] = system: A549; assay: Induction of cell death in human A549 cells assessed as accumulation of poly-ubiquitinated proteins at 2.5 to 10 uM after 24 hrs by immunoblot assay; format: functional, cell-based
Method in brief: (§2)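 A549 cells dosed at three levels (2.5, 5, 10 µM or 1, 2.5, 5 µM depending on inhibitor); lysates made after 24 h. Immunoblots probed poly-ubiquitin, p53 and Noxa, quantified by densitometry; mean of two experiments.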

[8] = system: T98G; assay: Induction of apoptosis in human T98G cells assessed as caspase activation at 0.6 to 10 uM after 24 hrs by rhodamine-based fluorescence assay; format: functional, cell-based
Method in brief: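 U87MG or T98G cells exposed 24 h to the listed concentrations. Caspase activity was read as relative fluorescence units from the rhodamine 110 bis-(N-Z-L-aspartyl-L-glutamyl-L-valyl-aspartic acid amide) fluorogenic substrate.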

[9] = system: U-87MG ATCC; assay: Induction of cell death in human U87MG cells at 4.2 to 18.4 uM after 24 hrs by trypan blue assay in presence of zVAD-fmk; format: functional, cell-based
[10] = system: A549; assay: Induction of cell death in human A549 cells at 2.5 to 10 uM after 48 hrs by trypan blue assay; format: functional, cell-based
Method in brief: (§3)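 A549 or A375 cells treated 48 h with 2.5–10 µM. Cell death was scored by trypan blue exclusion as a function of concentration.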

[11] = system: A549; assay: Induction of cell death in human A549 cells assessed as stabilization of p53 at 2.5 to 10 uM after 24 hrs by immunoblot assay; format: functional, cell-based; method in brief: as §2
[12] = system: A549; assay: Induction of cell death in human A549 cells assessed as accumulation of poly-ubiquitinated proteins at 10 uM after 48 hrs by immunoblot assay; format: functional, cell-based; method in brief: as §1
[13] = system: A-375; assay: Induction of cell death in human A375 cells at 2.5 to 10 uM after 48 hrs by trypan blue assay; format: functional, cell-based; method in brief: as §3
[14] = system: HT-29; assay: Induction of cell death in human HT-29 cells at 2.5 to 10 uM after 48 hrs by trypan blue assay; format: functional, cell-based
[15] = system: A-375; assay: Cytotoxicity against human A375 cells after 48 hrs by resazurin assay; format: functional, cell-based; details: A-375, 48 h
[16] = target: T1, Ubl carboxyl-terminal hydrolase 18 (Homo sapiens) (UniProt Q9UMW8); assay: Inhibition of USP18 (unknown origin) expressed in human A549 cells coexpressing ISG15-GFP assessed as reduction in free GFP at 2.5 to 10 uM after 24 hrs by immunoblot assay; format: cell-based
T1 sequence (whole entry): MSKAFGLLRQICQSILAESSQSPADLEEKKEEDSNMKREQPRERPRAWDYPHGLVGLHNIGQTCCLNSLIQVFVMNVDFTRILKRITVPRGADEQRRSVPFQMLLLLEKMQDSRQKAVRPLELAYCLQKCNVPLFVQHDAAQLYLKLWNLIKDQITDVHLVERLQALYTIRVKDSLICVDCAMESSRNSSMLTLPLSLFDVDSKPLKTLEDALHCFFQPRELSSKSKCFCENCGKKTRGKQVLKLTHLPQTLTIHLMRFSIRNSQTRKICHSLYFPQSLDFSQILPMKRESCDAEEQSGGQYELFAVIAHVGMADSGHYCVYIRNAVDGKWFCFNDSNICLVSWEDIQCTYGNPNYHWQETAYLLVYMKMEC

[17] = system: A549; assay: Induction of cell death in human A549 cells assessed as accumulation of Noxa at 1 to 5 uM after 24 hrs by immunoblot assay; format: functional, cell-based; method in brief: as §2
[18] = system: A549; assay: Induction of cell death in human A549 cells at 10 uM after 24 to 72 hrs by trypan blue assay; format: functional, cell-based
Method in brief: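 A549 cells given 10 µM for 24–72 h. Cell death was scored by trypan blue at each time point.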

[19] = system: A549; assay: Cytotoxicity against human A549 cells after 48 hrs by resazurin assay; format: functional, cell-based; details: A549, 48 h
[20] = target: T2, Ubl carboxyl-terminal hydrolase 18 (Homo sapiens, UniProt Q9UMW8); assay: Inhibition of recombinant human USP18 (16 to 372 aa) expressed in Sf9 cells using ISG15-AMC as substrate preincubated for 30 mins before substrate addition measured after 60 mins by fluorescence assay
T2 sequence (Q9UMW8 whole entry): T1 sequence (whole entry)

[21] = target: T3, Ubiquitin carboxyl-terminal hydrolase isozyme L5 (Homo sapiens, UniProt Q9Y5K5); assay: Inhibition of GST-tagged UCHL5 (unknown origin) using Ub-AMC as substrate preincubated for 30 mins before substrate addition measured after 60 mins by fluorescence assay
T3 sequence (Q9Y5K5 whole entry): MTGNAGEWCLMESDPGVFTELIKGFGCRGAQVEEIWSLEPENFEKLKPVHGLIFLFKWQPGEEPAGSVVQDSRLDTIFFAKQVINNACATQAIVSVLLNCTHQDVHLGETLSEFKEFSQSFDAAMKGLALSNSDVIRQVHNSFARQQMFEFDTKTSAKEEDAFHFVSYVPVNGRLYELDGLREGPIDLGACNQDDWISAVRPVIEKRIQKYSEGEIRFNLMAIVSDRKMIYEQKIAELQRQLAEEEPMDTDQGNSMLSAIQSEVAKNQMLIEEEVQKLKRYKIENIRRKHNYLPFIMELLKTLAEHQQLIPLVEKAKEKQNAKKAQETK
Method in brief: (§4)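 Purified isopeptidase activity was measured with ubiquitin-AMC as fluorogenic substrate; IC50 was derived from inhibition.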

[22] = target: Ubiquitin carboxyl-terminal hydrolase isozyme L1 (Homo sapiens) (UniProt P09936); assay: Inhibition of GST-tagged recombinant full-length UCHL1 (unknown origin) expressed in bacteria using Ub-AMC as substrate preincubated for 30 mins before substrate addition measured after 60 mins by fluorescence assay; method in brief: as §4
Sequence of Ubiquitin carboxyl-terminal hydrolase isozyme L1 (Homo sapiens) (P09936 whole entry, looked up): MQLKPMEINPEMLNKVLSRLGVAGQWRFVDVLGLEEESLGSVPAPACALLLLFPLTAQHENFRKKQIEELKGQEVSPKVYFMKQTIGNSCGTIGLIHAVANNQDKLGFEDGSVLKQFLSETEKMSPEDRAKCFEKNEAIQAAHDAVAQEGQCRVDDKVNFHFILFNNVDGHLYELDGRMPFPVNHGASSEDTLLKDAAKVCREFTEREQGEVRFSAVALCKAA

[23] = Cytotoxicity against human MIAPaCa2 cells after 48 hrs by resazurin assay; format: functional, cell-based; details: MIA PaCa-2, 48 h
[24] = system: A-375; assay: Induction of cell death in human A375 cells assessed as Noxa induction at 10 uM after 24 hrs by immunoblot assay; format: functional, cell-based
[25] = system: HT-29; assay: Cytotoxicity against human HT-29 cells after 48 hrs by resazurin assay; format: functional, cell-based; details: HT-29, 48 h

For O=C1/C(=C/c2ccc([N+](=O)[O-])cc2)CC(O)C/C1=C\c1ccc([N+](=O)[O-])cc1 (stereo not given), the Activity [1] was “Active”, the Activity [2] was “inactive” and the Activity [3] was “Active”. For the same compound, the IC50 [4] was 4.62 µM, the Activity [5] was “Active” and the Activity [6] was “Active”. The Activity [7] was “Active”, the Activity [8] was “Active” and the Activity [9] was “Active”. The Activity [10] was “Active”, the Activity [11] was “Active” and the Activity [12] was “Active”. For the same compound, the Activity [13] was “Active”, the Activity [14] was “Active” and the IC50 [15] was 6.1 µM. For the same compound, the inhibition [16] was “Active”, the Activity [17] was “Active” and the Activity [18] was “Active”. It also gave an IC50 [19] of 16 µM, an IC50 [20] of 21.2 µM and an IC50 [21] of 43 µM. For the same compound, the inhibition [22] was “inactive”, the IC50 [23] was 35.2 µM and the Activity [24] was “Active”. For the same compound, the IC50 [25] was 7.6 µM.

Reference: ChEMBL document CHEMBL3407395, “Synthesis, characterization, and optimization for in vivo delivery of a nonselective isopeptidase inhibitor as new antineoplastic agent” (J Med Chem, 2015)
